# Test results: ChEMBL document CHEMBL5032493, “Synthesis and Evaluation of PPARδ Agonists That Promote Osteogenesis in a Human Mesenchymal Stem Cell Culture and in a Mouse Model of Human Osteoporosis” (J Med Chem, 2021)
# Activity calls are given as the source filed them. No cut-off for these calls is given here.
# Assays:
# Mesenchymal stem cells [1] = experiment: Induction of adipogenesis differentiation in human Mesenchymal stem cells at 20 uM incubated for 21 days by […] staining-based microscopic analysis; type: functional, cell-based; conditions: time 21.0 day
# Mus musculus [2] = experiment: Antiosteoporotic activity against OVX-induced bone loss C57BL/6 mouse model assessed as increase in trabecular bone density at 10 mg/kg, po for 6 weeks by microcomputed tomography method relative to sham treated control; type: functional, organism-based
# Procedure, shortened: (§1)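 Female C57BL/6 mice ovariectomized at 12 weeks of age; sham-operated group kept ovaries intact. After recovery, daily oral gavage of compound or vehicle for 6 weeks, sacrifice at 22 weeks of age. Distal femur trabecular structure analysed by micro-computed tomography, including bone volume/total volume, compared with sham mice; GW0742 as positive control.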
# Mesenchymal stem cells [3] = experiment: Induction of osteogenesis differentiation in human Mesenchymal stem cells at 20 uM incubated for 21 days by Alizarin Red S staining-based microscopic analysis; type: functional, cell-based; conditions: time 21.0 day
# [4] = target: T1, Peroxisome proliferator-activated receptor alpha (Homo sapiens) (UniProt Q07869); experiment: Agonist activity at human PPARalpha transfected in COS-7 cells assessed maximum luciferase activity measured after 24 hrs by cell based luciferase transactivation assay relative to gemfibrozil; conditions: filed as agonist
# T1 sequence (whole entry): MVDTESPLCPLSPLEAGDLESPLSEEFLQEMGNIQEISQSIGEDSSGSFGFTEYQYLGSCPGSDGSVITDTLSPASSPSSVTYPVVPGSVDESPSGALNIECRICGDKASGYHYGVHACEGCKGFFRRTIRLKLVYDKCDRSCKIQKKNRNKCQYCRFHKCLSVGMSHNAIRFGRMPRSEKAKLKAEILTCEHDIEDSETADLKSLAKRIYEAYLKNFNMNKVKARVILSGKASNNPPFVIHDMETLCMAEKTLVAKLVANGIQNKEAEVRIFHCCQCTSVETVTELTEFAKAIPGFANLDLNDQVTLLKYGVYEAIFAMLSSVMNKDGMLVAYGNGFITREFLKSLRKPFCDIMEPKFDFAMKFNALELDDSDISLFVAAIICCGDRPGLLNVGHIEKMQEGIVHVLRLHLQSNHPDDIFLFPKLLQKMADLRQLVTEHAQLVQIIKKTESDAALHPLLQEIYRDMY
# Procedure, shortened: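 Transient transfection of COS-7 cells with human PPARα, PPARγ or PPARδ plus luciferase reporter; constitutive Renilla luciferase also read. […] Three or more independent experiments in triplicate (N ≥ 9).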
# Mus musculus [5] = experiment: Antiosteoporotic activity against OVX-induced bone loss C57BL/6 mouse model assessed as increase in ratio of bone volume to total volume at 10 mg/kg, po for 6 weeks by microcomputed tomography method relative to sham treated control; type: functional, organism-based; procedure, shortened: as §1
# Mesenchymal stem cells [6] = experiment: Induction of adipogenesis differentiation in human Mesenchymal stem cells at 10 uM incubated for 21 days by […] staining-based microscopic analysis; type: functional, cell-based; conditions: time 21.0 day
# [7] = target: T2, Peroxisome proliferator-activated receptor gamma (Homo sapiens, UniProt P37231); experiment: Agonist activity at human PPARgamma transfected in COS-7 cells assessed luciferase activity measured after 24 hrs by cell based luciferase transactivation assay
# T2 sequence (P37231 whole entry): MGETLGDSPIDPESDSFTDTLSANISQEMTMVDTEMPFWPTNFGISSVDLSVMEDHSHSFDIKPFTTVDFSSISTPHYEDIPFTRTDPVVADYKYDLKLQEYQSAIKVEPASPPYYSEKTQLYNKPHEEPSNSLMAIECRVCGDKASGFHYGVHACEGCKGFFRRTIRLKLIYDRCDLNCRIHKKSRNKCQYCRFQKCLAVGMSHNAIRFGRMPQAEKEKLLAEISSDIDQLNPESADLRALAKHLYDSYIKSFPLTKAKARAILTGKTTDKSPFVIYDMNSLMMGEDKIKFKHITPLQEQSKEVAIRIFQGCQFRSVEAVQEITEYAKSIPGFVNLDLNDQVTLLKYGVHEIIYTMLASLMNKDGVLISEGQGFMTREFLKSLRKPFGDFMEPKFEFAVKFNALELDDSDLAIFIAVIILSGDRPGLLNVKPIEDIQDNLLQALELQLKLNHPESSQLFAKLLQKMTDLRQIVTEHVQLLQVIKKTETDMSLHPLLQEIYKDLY
# [8] = Toxicity in OVX-induced bone loss C57BL/6 mouse model assessed as change in behaviour at 10 mg/kg, po for 6 weeks; type: organism-based; conditions: in vivo, 1008 h
# Procedure, shortened: (§2)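 OVX C57BL/6 females (surgery at 12 weeks, sham controls) dosed daily by oral gavage for 6 weeks. Gross toxicity monitored during dosing as weight, behaviour, eating and other habits versus controls.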
# Mesenchymal stem cells [9] = experiment: Induction of osteogenesis differentiation in human Mesenchymal stem cells at 1 uM incubated for 21 days by Alizarin Red S staining-based microscopic analysis; type: functional, cell-based; conditions: time 21.0 day
# [10] = Toxicity in OVX-induced bone loss C57BL/6 mouse model assessed as change in body weight at 10 mg/kg, po for 6 weeks; type: organism-based; conditions: in vivo, 1008 h; procedure, shortened: as §2
# [11] = Glutathione reactivity at pH 7.4 assessed as compound remaining measured after 24 hrs by LC-MS/MS method; type: physicochemical; conditions: pH 7.4, 24 h
# Procedure, shortened: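 Substrate incubated in triplicate with 10-fold excess glutathione in pH 7.4 phosphate buffer containing 50% methanol at 25 °C for up to 24 h. Substrate loss followed at several time points by LC-MS/MS, which also confirmed the structure of glutathione conjugates.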
# Mesenchymal stem cells [12] = experiment: Induction of osteogenesis differentiation in human Mesenchymal stem cells at 10 uM incubated for 21 days by Alizarin Red S staining-based microscopic analysis; type: functional, cell-based; conditions: time 21.0 day
# [13] = Toxicity in OVX-induced bone loss C57BL/6 mouse model assessed as change in eating at 10 mg/kg, po for 6 weeks; type: organism-based; conditions: in vivo, 1008 h; procedure, shortened: as §2
# [14] = target: T3, Peroxisome proliferator-activated receptor delta (Homo sapiens, UniProt Q03181); experiment: Agonist activity at human PPARdelta transfected in COS-7 cells assessed luciferase activity measured after 24 hrs by cell based luciferase transactivation assay
# T3 sequence (Q03181 whole entry): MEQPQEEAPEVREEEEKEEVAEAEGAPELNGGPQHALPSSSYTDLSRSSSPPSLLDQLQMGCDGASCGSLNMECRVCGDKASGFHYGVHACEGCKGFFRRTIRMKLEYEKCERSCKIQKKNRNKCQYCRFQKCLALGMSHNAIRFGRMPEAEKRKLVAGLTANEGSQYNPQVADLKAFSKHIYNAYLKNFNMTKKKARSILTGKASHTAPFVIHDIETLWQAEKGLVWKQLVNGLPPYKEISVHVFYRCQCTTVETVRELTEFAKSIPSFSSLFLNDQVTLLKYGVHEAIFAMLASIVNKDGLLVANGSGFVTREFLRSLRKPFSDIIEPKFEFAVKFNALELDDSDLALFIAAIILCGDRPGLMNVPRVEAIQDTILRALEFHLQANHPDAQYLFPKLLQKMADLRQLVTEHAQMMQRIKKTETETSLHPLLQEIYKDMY
# [15] = target: T4, Peroxisome proliferator-activated receptor alpha (Homo sapiens, UniProt Q07869); experiment: Agonist activity at human PPARalpha transfected in COS-7 cells assessed luciferase activity measured after 24 hrs by cell based luciferase transactivation assay; conditions: read-out: EC50
# T4 sequence (Q07869 whole entry): T1 sequence (whole entry)
# Procedure, shortened: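 Transient transfection of COS-7 cells with human PPARα, PPARγ or PPARδ plus luciferase reporter; constitutive Renilla luciferase also read. Three or more independent experiments in triplicate (N ≥ 9).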
# Mesenchymal stem cells [16] = experiment: Induction of adipogenesis differentiation in human Mesenchymal stem cells at 1 uM incubated for 21 days by […] staining-based microscopic analysis; type: functional, cell-based; conditions: time 21.0 day
# Mesenchymal stem cells [17] = experiment: Cytotoxicity against human Mesenchymal stem cells expressing human PPARdelta assessed as morphological changes at 50 uM by microscopy analysis; type: cell-based
# [18] = tested on: COS-7 (Chlorocebus aethiops); experiment: Cytotoxicity against COS-7 cells expressing human PPARdelta assessed as morphological changes at lower concentration by microscopy analysis; conditions: monkey
# [19] = tested on: PPARdelta (human, expressed in COS-7 cells); experiment: Cell toxicity index, ratio of CT50 to EC50 for agonist activity at human PPARdelta expressed in COS-7 cells; conditions: monkey
# L929 [20] = experiment: Cytotoxicity against mouse L929 cells assessed as reduction in cell viability at 100 uM; type: cell-based; conditions: l929, 100 µM
# Mus musculus [21] = experiment: Antiosteoporotic activity against OVX-induced bone loss C57BL/6 mouse model assessed as increase in microarchitectures at 10 mg/kg, po for 6 weeks by microcomputed tomography method relative to sham treated control; type: functional, organism-based; procedure, shortened: as §1
# [22] = Cytotoxicity against human HEK293T/17 cells assessed as reduction in cell viability at 10 to 100 uM measured after 72 hrs by MTT assay; type: cell-based; conditions: hek293t/17, 72 h, dose 10-100 µM
# Procedure, shortened: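 HEK 293T/17 cultures exposed to agent for 24 h or 72 h; viability by MTT. Controls: H2O2 (toxic positive), plain medium, vehicle at 0.1% DMSO corresponding to the 100 μM dose; doses by serial dilution in medium. Quadruplicate (N = 4), mean with SD; two-tailed P versus 0 μM. Viability <70% taken as relevant to human toxicity.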
# L929 [23] = experiment: Cytotoxicity against mouse L929 cells assessed as reduction in cell viability at 1 to 100 uM measured after 72 hrs; type: cell-based; conditions: l929, 72 h, dose 1-100 µM
SMILES,Activity (Mesenchymal stem cells [1]),Activity (Mesenchymal stem cells [3]),Emax [4],Activity (Mus musculus [5]),Activity (Mesenchymal stem cells [6]),EC50 ([7]; read-out: EC50),Activity [8],Activity (Mesenchymal stem cells [9]),Activity [10],Stability [11],Activity (Mesenchymal stem cells [12]),Activity [13],EC50 [14],EC50 [15],Activity (Mesenchymal stem cells [16]),other results
Cc1nc(-c2ccc(C(F)(F)F)c(F)c2)sc1COc1ccc(/C=C/C(=O)O)cc1,inactive,Active,346%,Active,Active,13.2 µM,Toxic,Active,Toxic,Stable,Active,Toxic,95.9 nM,51300 nM,inactive,Activity (Mus musculus [2]): Active
Cc1nc(-c2ccc(C(F)(F)F)cc2)sc1COc1ccc(/C=C/C(=O)O)cc1,,,135%,,,,,Active,,,,,274 nM,2230 nM,Active,EC50 ([7]; cos-7): Not Active; Activity (Mesenchymal stem cells [17]): Toxic; Activity [18]: Non-Toxic
Cc1nc(-c2ccc(C(F)(F)F)c(F)c2)sc1CSc1ccc(/C=C/C(=O)O)cc1,inactive,Active,163%,Active,inactive,1.3 µM,Toxic,Active,Toxic,Stable,Active,Toxic,134 nM,915 nM,inactive,selectivity ratio [19]: 1350; Activity (L929 [20]): Toxic; Activity (Mus musculus [21]): Active; Activity [22]: Toxic; Activity (L929 [23]): Toxic
